Fibroblast inh = blocks proliferation of human lung fibroblasts; LL 47 human lung fibroblast viability, ATP luminescence; hits give low values; viability, % at 10 µM; hit rate 1.1% among 85,000;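 active = viability at or below 50% in the single dose screen; inactive = viability above 50%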;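 note: compound exposure lasted 72 h before the ATP readout; 100% = median luminescence of untreated cell-only wells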
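Test system: LL 47 human lung fibroblasts; Quantity: 1,150 cells/well; Buffer or medium: IMEM plus 15% FBS; Dosing: tenfold compound dosing solution, DMSO at 0.1%; Timing: overnight cell rest, 72 h compound treatment at 37 °C; Detection: ATP-based CellTiter-Glo luminescent readout; Read-out basis: viability percentage against median untreated-cell control; Controls: cell-only wells, no compound.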
HUVEC prolif 384 = inhibitors of human endothelial cell proliferation; hit rate 1.1% among 86,000; HUVEC proliferation, CellTiter-Glo luminescence, 72 h; hits give low values; viability, % at 10 µM (by protocol); AID 648;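 active = viability at or below 30%; inactive = viability above 30%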;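 note: 100% = median luminescence of DMSO-only cell control wells on each plate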
H69AR growth 86K = blocks growth of human H69AR lung tumor cells; H69AR lung tumor viability, ATP luminescence, 72 h; hits give low values; viability, % at 10 µM; hit rate 6% among 85,000;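 active = viability at or below 40%; inactive = viability above 40%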;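 note: multidrug resistant small cell line overexpressing MRP-1 efflux transporter; 100% = mean luminescence of untreated control wells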
Jurkat viability = cytotoxicity toward Jurkat cells | Jurkat E6.1 viability, ATP luminescence, 48 h | inhibition, % at 4 µM | hit rate 1.2% among 56,000;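 active = inhibition above the mean inhibition of all tested compounds plus 3 SD, cut at about 28% in these data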
Numbers without * were called inactive; · = not tested or not shown. The list is not random: actives were taken first. Their share in the collection is about 6.6%.

SMILES	Fibroblast inh	HUVEC prolif 384	H69AR growth 86K	Jurkat viability
C1=C(c2ccc(-c3ccccc3)cc2)Nc2ncnn2C1c1ccco1 (centres undefined)	102	82	18*	-3
CCCCNC(=O)CSc1nc2ccccc2c(=O)n1Cc1ccc2c(c1)OCO2	74	48	76	·
Cc1ccc(C)c(CSc2nnc(CCN)o2)c1	71	55	31*	-8
CC1(c2ccc3c(c2)OCO3)NC(=O)N(CC(=O)Nc2ccc(N3CCOCC3)cc2)C1=O (centres undefined)	101	101	96	-3
COC(=O)c1cc(Br)c(=O)n(CCC2=CCCCC2)c1	102	83	77	-3
Cc1ccc2oc(=O)c3cnn(CC(=O)N(CCCN4CCOCC4)Cc4ccco4)c3c2c1	100	94	91	-1
CCN(CC)S(=O)(=O)c1ccc(NCc2ccccc2)nc1	96	98	104	2
Cc1nc([N+](=O)[O-])c(Br)n1CC(=O)c1ccc2ccccc2c1	56	42	0.4*	·
CCCN(Cc1cc2cc(OC)ccc2[nH]c1=O)C(=O)c1ccncc1	85	80	25*	10
CCOC(=O)c1cnc(-n2nc(C)cc2C)nc1NCCO	97	109	84	·
COc1ccccc1-n1nc(C(=O)Nc2ccc3c(c2)OCO3)c2ccccc2c1=O	85	74	42	2
O=C(Nc1nc(NC(=O)c2ccco2)n(-c2ccccc2)n1)c1ccccc1	35*	93	1.4*	·
Cc1c(CC(C)C)nc(N)c(C#N)c1-c1ccccc1	92	84	24*	·
Cc1ccc(Cn2c(=S)[nH]c3ccc(N4CCOCC4)cc3c2=O)o1	46*	76	5.8*	·
COc1ccc(NC(=O)CN(c2cc(C)cc(C)c2)S(=O)(=O)c2c(C)noc2C)cc1	91	85	90	-5
O=C1NC(=S)SC1=C1CCCCCC1	93	91	94	-3
O=c1cc(Nc2ccc3c(c2)OCO3)[nH]c(=O)n1-c1ccc(Br)cc1	97	76	35*	·
Cc1cc(/C=C(/C#N)c2nc3ccccc3[nH]2)c(C)n1-c1cccc([N+](=O)[O-])c1	85	72	64	·
CCOc1ccc(C(=O)Nc2ccc(NC(=O)c3ccco3)c(Cl)c2)cc1Br	·	·	·	5
CCOC(=O)c1c(NC(=O)CSc2nnnn2-c2ccc3c(c2)OCO3)sc(C)c1C	92	84	60	2
CC1(c2ccc3noc(-c4ccc(Cl)cc4)c3c2)OCCO1	97	115	93	3
CCN(Cc1nc2ccccc2c(=O)[nH]1)Cc1nc2cc(OC)c(OC)cc2c(=O)[nH]1	103	93	15*	7
Cc1nn(-c2ccccc2)c2c1C(c1cccnc1)N1C=C(S(=O)(=O)N3CCCCC3)C=CC1=N2 (centres undefined)	90	100	74	·
COc1ccccc1N1C(=O)N(C(C)=O)C2C1Nc1ccccc1N2C (centres undefined)	90	26*	31*	2
CC1(C)CC(=O)C2=C(C1)N(c1ccccc1C#N)C(N)=C(C#N)C2c1cccs1 (centres undefined)	92	91	47	·
SMILES	Fibroblast inh	HUVEC prolif 384	H69AR growth 86K	Jurkat viability
COc1ccc(-c2nnc3sc(-c4ccco4)nn23)cc1OC	109	94	82	1
CCOc1cccc2cc(-c3csc(NC(=O)CCC(=O)N4CCC(C)CC4)n3)c(=O)oc12	22*	28*	18*	·
CCc1ccc(NS(=O)(=O)c2cc(OC)ccc2OC)cc1	88	80	64	29*
CCOc1cc(C(=O)Nc2cc(C)ccn2)cc(OCC)c1OCC	96	85	77	8
COc1cccc(C2=CC(c3cc(OC)ccc3OC)n3nnnc3N2)c1 (centres undefined)	71	45	5.4*	90*
O=C1NNC(=O)C2C3C=CC(C4CC34)C12 (centres undefined)	106	99	98	·
CCOc1nnnc2c1sc1nc(N3CCOCC3)c3c(c12)CC(C)(C)OC3	94	106	91	·
O=C(COC(=O)CC1CCCC1)Nc1cc2c(cc1Cl)C(=O)c1ccccc1C2=O	79	32	19*	·
Fc1ccc(Br)cc1C1C=C(c2cccnc2)Nc2ncnn21 (centres undefined)	96	66	25*	39*
Cc1cccc(N2CCN(c3nc4ccc(Cl)cc4n4cnnc34)CC2)c1C	29*	14*	2.1*	-4
O=C(NCc1ccccc1)N(Cc1cc2cc3c(cc2[nH]c1=O)OCO3)CC1CCCO1 (centres undefined)	97	87	78	6
CCOC(=O)c1ccc(NC2=CC(=O)C(=O)c3ccccc32)cc1	3.9*	5.4*	95	·
CS(=O)(=O)c1nc(-c2ccc(Br)cc2)cc(-c2ccccc2)c1C#N	1.9*	20*	1.2*	·
COC(=O)c1ccc(C2CC(=O)Nc3cc(OC)c(OC)c(OC)c32)cc1 (centres undefined)	88	85	93	-3
CN(C)CC(C)(C)CNS(=O)(=O)c1cccc(Cl)c1Cl	93	97	92	·
CCCCn1cnc2cc(NCc3ccncc3)ccc21	91	106	100	2

Screening results as filed in PubChem BioAssay.
